Values belong to the compound of their own block, whether it stands above or below them.
What was measured:
PDK3 [1] = biological target: T1, PDK3 (Homo sapiens, UniProt Q15120); assay: Fluorescence quenching binding study with purified PDK3
How it was run: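 Intrinsic tryptophan fluorescence quenching of refolded His-tagged human PDK3 (4 μM) at 25 ± 0.1 °C in 50 mM Tris pH 8.0. Test compounds come from 10–30 mM DMSO stocks and are titrated at 0.1–4.0 μM or 2–12 μM. Excitation 280 nm, emission 300–400 nm, blank subtracted, triplicates averaged. Ka and number of sites come from a modified Stern–Volmer plot.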

HepG2 cells = assay: Cell proliferation MTT assay, HepG2; format: cell-based; conditions: Homo sapiens, HepG2, 48 h, read-out: IC50, cell growth inhibition
How it was run: (§1)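 Cells at 37 °C, 5% CO2: A549 in F12K medium; HepG2 and HEK293 in DMEM with 10% heat-inactivated FBS and 1% penicillin-streptomycin; kept under 30 passages. Test compound at 0–250 μM for 48 h in 200 μl, then MTT with absorbance at 570 nm. Viability is given as % of untreated control and plotted against concentration. Doxorubicin is the positive control.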

A549 cells = assay: Cell proliferation MTT assay, A549; format: cell-based; conditions: Homo sapiens, A549, 48 h, read-out: IC50, cell growth inhibition
How it was run: as §1

PDK3 [2] = biological target: T1, PDK3; assay: Enzyme inhibition assay; format: biochemical
How it was run: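 Recombinant full-length human PDK3, His-tagged, expressed in E. coli BL21 Gold, purified from inclusion bodies by Ni-NTA and refolded by dialysis. Enzyme 5 μM with 200 μM ATP and test compound 0–30 μM, 15–20 min at 25 °C in 50 mM Tris, 100 mM NaCl, pH 8.0. Released phosphate read by malachite green at 620 nm against a 0.0–8 nmol phosphate standard curve. Triplicates, at least three independent experiments.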

PDK3 [3] = biological target: T1, PDK3; assay: Isothermal titration calorimetry of PDK3 with EA; format: binding; conditions: ITC, 25 °C, four-site model
How it was run: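 VP-ITC at 25 °C with PDK3 (30 μM) in the cell and 1% v/v DMSO added to the protein. Test compound is injected from the syringe: a 2 μl first injection, then 10 μl injections at 300 s intervals, stirring at 320 rpm. Heat of dilution is subtracted. The isotherm is fitted to a four-set-of-sites model for Ka, n, ΔH and ΔS.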

T1 sequence (Q15120 whole entry): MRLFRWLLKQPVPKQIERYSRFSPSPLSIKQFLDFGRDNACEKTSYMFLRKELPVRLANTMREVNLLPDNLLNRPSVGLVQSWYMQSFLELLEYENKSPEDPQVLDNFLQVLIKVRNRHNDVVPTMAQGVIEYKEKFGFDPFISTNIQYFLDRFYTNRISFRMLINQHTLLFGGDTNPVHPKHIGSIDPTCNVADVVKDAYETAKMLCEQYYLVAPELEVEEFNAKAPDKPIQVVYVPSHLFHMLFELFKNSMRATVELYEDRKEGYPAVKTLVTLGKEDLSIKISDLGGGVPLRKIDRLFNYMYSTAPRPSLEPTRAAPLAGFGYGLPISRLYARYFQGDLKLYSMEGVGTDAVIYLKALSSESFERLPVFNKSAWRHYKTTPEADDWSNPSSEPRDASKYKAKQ

Structure (SMILES): COc1cc(CNC(=O)CCCC/C=C/C(C)C)ccc1O [Capsaicin]
- Kd (PDK3 [1]): 0.271 µM

Structure (SMILES): CC1(C)O[C@H]2CC(=O)OC[C@]23[C@H]2CC[C@@]4(C)[C@H](c5ccoc5)OC(=O)[C@H]5O[C@]54[C@]2(C)C(=O)C[C@@H]13 [Limonin]
- Kd (PDK3 [1]): 0.0316 µM

Structure (SMILES): CC(C)=CCCC(C)=CC=O (mixture of isomers) [Citral]
- Kd (PDK3 [1]): 0.177 µM

Structure (SMILES): CCC(C)(C)C(=O)O[C@H]1C[C@@H](C)C=C2C=C[C@H](C)[C@H](CC[C@@H]3C[C@@H](O)CC(=O)O3)[C@H]21 [Simvastatin, reference compound]
- Kd (PDK3 [1]): 2.59 µM

Structure (SMILES): O=c1oc2c(O)c(O)cc3c(=O)oc4c(O)c(O)cc1c4c23 [Ellagic acid]
- IC50 (HepG2 cells): 36.7 ± 3.22 µM
- IC50 (A549 cells): 23.4 ± 1.33 µM
- IC50 (PDK3 [2]): ~5 µM
- ΔS1 (entropy change) (PDK3 [3]; site 1): ΔS1 = 9.13 cal mol^−1 deg^−1
- ΔS2 (entropy change) (PDK3 [3]; site 2): ΔS2 = −927 cal mol^−1 deg^−1
- ΔS3 (entropy change) (PDK3 [3]; site 3): ΔS3 = −1950 cal mol^−1 deg^−1
- ΔS4 (entropy change) (PDK3 [3]; site 4): ΔS4 = −2090 cal mol^−1 deg^−1
- Kd (PDK3 [3]; Ka1 (association constant), site 1): 106 µM
- Kd (PDK3 [3]; Ka2 (association constant), site 2): 8.47 µM
- Kd (PDK3 [3]; Ka3 (association constant), site 3): 25.6 µM
- Kd (PDK3 [3]; Ka4 (association constant), site 4): 33.7 µM
- Kd (PDK3 [1]): 0.00373 µM

Next, values leading:

- Kd (PDK3 [1]): 1.76 µM
Structure (SMILES): C[C@H]1[C@H](C)CC[C@]2(C(=O)O)CC[C@]3(C)C(=CC[C@@H]4[C@@]5(C)CC[C@H](O)C(C)(C)[C@@H]5CC[C@]43C)[C@H]12 [Ursolic acid]

- Kd (PDK3 [1]): 5.62 µM
Structure (SMILES): COc1cc(C=O)ccc1O [Vanillin]

— publication PMC9067284 (RSC Advances, 2019)
